In ChEMBL document CHEMBL4004869, “3-Phenylalkyl-2H-chromenes and -chromans as novel rhinovirus infection inhibitors” (Bioorg Med Chem, 2017):

Columns and labels:
[1] = test system: rhinovirus A1B; assay: Antiviral activity against HRV 1B infected in human HeLa cells after 72 hrs by plaque reduction assay; assay type: functional, cell-based
In short: (§1)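 Plaque reduction in HeLa monolayers infected with virus giving about 100 plaques per well. Compound tested dose-dependently starting from the maximum non-cytotoxic concentration, with ethanol stocks diluted in medium just before use. Where 50% is not reached, percent inhibition at MNCC is given. Two independent assays in triplicate, mean ± SD.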

[2] = Cytotoxicity against human HeLa cells assessed as reduction in cell viability by XTT assay; assay type: cell-based
In short: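 HeLa cytotoxicity by XTT colorimetric assay plus microscopy after 3 days at 37 °C. MNCC is the highest concentration leaving morphology and viability of all cells unaffected. Two independent assays in triplicate.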

[3] = Cytotoxicity against human HeLa cells assessed as changes in morphology after 3 days by microscopic method; assay type: cell-based; settings: read-out: MNCC
In short: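 HeLa cytotoxicity by XTT colorimetric assay plus microscopy after 3 days at 37 °C. MNCC is the highest concentration leaving morphology and viability of all cells unaffected. CC50 is the dose reducing viability by 50% of untreated controls. Two independent assays in triplicate.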

[4] = Selectivity index, ratio of CC50 for human HeLa cells to IC50 for HRV 1B infected in human HeLa cells
In short: (§2)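 Selectivity index is CC50 (XTT, HeLa) divided by IC50 from HeLa plaque reduction against the stated serotype.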

[5] = test system: rhinovirus B14; assay: Antiviral activity against HRV 14 infected in human HeLa cells at MNCC after 72 hrs by plaque reduction assay relative to control; assay type: functional; parameters: scale not given: the % may be the effect or the level left
In short: as §1, with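 “use. IC50 is the dose cutting plaque number by 50%, read from log concentration versus percent plaque reduction.” for “use.”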

[6] = test system: rhinovirus B14; assay: Antiviral activity against HRV 14 infected in human HeLa cells after 72 hrs by plaque reduction assay; assay type: functional, cell-based
In short: as §1, with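 “use. IC50 is the dose cutting plaque number by 50%, read from log concentration versus percent plaque reduction.” for “use.”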

[7] = Selectivity index, ratio of CC50 for human HeLa cells to IC50 for HRV 14 infected in human HeLa cells; in short: as §2
[8] = Rhinovirus A, HeLa, 72 h, read-out: IC50
[9] = Rhinovirus B, HeLa, 72 h, read-out: IC50

| IC50 ([1]; hela) | IC50 [1, 8] [µM] | IC50 [6, 9] [µM] | IC50 ([6]; hela) | Structure (SMILES) | CC50 [2] [µM] | MNTC at 72 h [3] [µM] | Activity [1] | Ratio CC50/IC50 [4] | Activity [5] [%] | Activity [6] | Ratio CC50/IC50 [7] |
| --- | --- | --- | --- | --- | --- | --- | --- | --- | --- | --- | --- |
| Not Active | – | – | – | O=C(/C=C/C1=Cc2ccccc2OC1)c1ccccc1 | 50 | 25 | – | – | – | – | – |
| – | 0.56 | > 50 | – | C1=C(CCCCCc2ccccc2)COc2ccccc21 | 100 | 50 | Dose-dependent effect | 178.57 | 37 | Dose-dependent effect | – |
| – | 0.56 | 30 | – | Clc1ccc(CCCC2COc3ccc(Cl)cc3C2)cc1 (configuration not stated) | 200 | 100 | Dose-dependent effect | 357.14 | – | Dose-dependent effect | 6.67 |
| – | 4.74 | 33 | – | c1ccc(CCCCCC2COc3ccccc3C2)cc1 (configuration not stated) | 200 | 100 | Dose-dependent effect | 42.19 | – | Dose-dependent effect | 6.05 |
| – | 0.48 | > 25 | – | C1=C(CCc2ccccc2)COc2ccccc21 | 50 | 25 | Dose-dependent effect | 104.17 | 26 | Dose-dependent effect | – |
| – | 0.49 | > 3.12 | – | c1ccc(CCC2COc3ccccc3C2)cc1 (configuration not stated) | 6.25 | 3.12 | Dose-dependent effect | 12.75 | 16 | Dose-dependent effect | – |
| – | 0.71 | > 50 | – | c1ccc(CCCCC2COc3ccccc3C2)cc1 (configuration not stated) | 100 | 50 | Dose-dependent effect | 140.84 | 25 | Dose-dependent effect | – |
| – | 0.54 | 12.7 | – | C1=C(CCCCc2ccccc2)COc2ccccc21 | 100 | 50 | Dose-dependent effect | 185.18 | – | Dose-dependent effect | 7.87 |
| Not Active | – | – | Not Active | C/C(=C\c1ccccc1)C1=Cc2ccccc2OC1 | 25 | 12.5 | – | – | – | – | – |
| – | 2.37 | 40.5 | – | C1=C(CCCc2ccccc2)COc2ccccc21 | 200 | 100 | Dose-dependent effect | 84.39 | – | Dose-dependent effect | 4.94 |
| – | 1.79 | 25 | – | Clc1ccc2c(c1)CC(CCCc1ccccc1)CO2 (configuration not stated) | 200 | 100 | Dose-dependent effect | 111.73 | – | Dose-dependent effect | 8 |
| – | 9.59 | > 100 | – | c1ccc(CCCC2COc3ccccc3C2)cc1 (configuration not stated) | 200 | 100 | Dose-dependent effect | 20.85 | 37 | Dose-dependent effect | – |
